# Measurements as given in ChEMBL document CHEMBL1127344, “Tridentate ligands containing the SNS donor atom set as a novel backbone for the development of technetium brain-imaging agents” (J Med Chem, 1994).
# How the values were obtained:
# Mus musculus [1] = species: Mus musculus; assay: Tested for biodistribution of compound at 60 min in mice spleen; format: ADME, organism-based; conditions: in vivo, 1 h
# How it was run: (§1)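 Male Swiss albino mice, at least five per group, received HPLC-purified 99mTc complex by tail vein. The complex was reconstituted in 50% methanol (0.1 mL, 2-3 μCi). Mice were killed by cardiectomy under light ether at 1-60 min pi. Organs were weighed and γ-counted against a 1% injected-dose standard to give % dose/organ. Blood and muscle were taken as 7% and 43% of body weight.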
# Rattus norvegicus [2] = species: Rattus norvegicus; assay: Tested for biodistribution of compound at 5 min in rat liver; format: ADME, organism-based; conditions: in vivo
# Mus musculus [3] = species: Mus musculus; assay: Tested for biodistribution of compound at 60 min in mice intestine; format: ADME, organism-based; conditions: in vivo, 1 h; how it was run: as §1
# Rattus norvegicus [4] = species: Rattus norvegicus; assay: Tested for biodistribution of compound at 10 min in rat liver; format: ADME, organism-based; conditions: in vivo
# How it was run: (§2)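 Wistar rats under ether anesthesia were dosed through the femoral vein with 0.1 mL of 99mTc complex (3-6 μCi) and dissected 5-60 min pi. Tissue radioactivity was γ-counted against a 1% injected-dose standard and expressed as % dose/organ. Blood and muscle were calculated from sample weight assuming 7% and 43% of body weight.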
# Rattus norvegicus [5] = species: Rattus norvegicus; assay: Tested for biodistribution of compound at 30 min in rat spleen; format: ADME, organism-based; conditions: in vivo, 0.5 h
# Mus musculus [6] = species: Mus musculus; assay: Tested for biodistribution of compound at 5 min in mice lungs; format: ADME, organism-based, Lung; conditions: in vivo; how it was run: as §1
# Rattus norvegicus [7] = species: Rattus norvegicus; assay: Tested for biodistribution of compound at 30 min in rat lungs; format: ADME, organism-based, Lung; conditions: in vivo, 0.5 h
# Mus musculus [8] = species: Mus musculus; assay: Tested for biodistribution of compound at 30 min in mice liver; format: ADME, organism-based; conditions: in vivo, 0.5 h
# How it was run: (§3)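 Male Swiss albino mice, at least five per group, received 0.1 mL (2-3 μCi) of HPLC-purified 99mTc complex reconstituted in 50% methanol by tail vein. They were killed by cardiectomy under light ether anesthesia at set times (1-60 min pi). Organs were weighed and γ-counted against a 1% injected-dose standard to give % dose/organ. Blood and muscle were taken as 7% and 43% of body weight.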
# Rattus norvegicus [9] = species: Rattus norvegicus; assay: Tested for biodistribution of compound at 5 min in rat l intestine; format: ADME, organism-based; conditions: in vivo
# Mus musculus [10] = species: Mus musculus; assay: Tested for biodistribution of compound at 10 min in mice heart; format: ADME, organism-based; conditions: in vivo; how it was run: as §3
# Rattus norvegicus [11] = species: Rattus norvegicus; assay: Tested for biodistribution of compound at 10 min in rat kidney; format: ADME, organism-based; conditions: in vivo; how it was run: as §2
# Rattus norvegicus [12] = species: Rattus norvegicus; assay: Tested for biodistribution of compound at 5 min in rat stomach; format: ADME, organism-based; conditions: in vivo
# Rattus norvegicus [13] = species: Rattus norvegicus; assay: Tested for biodistribution of compound at 30 min in rat blood; format: ADME, organism-based; conditions: in vivo, 0.5 h; how it was run: as §2
# Mus musculus [14] = species: Mus musculus; assay: Tested for biodistribution of compound at 30 min in mice brain; format: ADME, organism-based; conditions: in vivo, 0.5 h; how it was run: as §3
# Mus musculus [15] = species: Mus musculus; assay: Tested for biodistribution of compound at 1 min in mice intestine; format: ADME, organism-based; conditions: in vivo; how it was run: as §3
# Mus musculus [16] = species: Mus musculus; assay: Tested for biodistribution of compound at 30 min in mice blood; format: ADME, organism-based; conditions: in vivo, 0.5 h; how it was run: as §3
# Mus musculus [17] = species: Mus musculus; assay: Tested for biodistribution of compound at 1 min in mice kidney; format: ADME, organism-based; conditions: in vivo; how it was run: as §3
# Mus musculus [18] = species: Mus musculus; assay: Tested for biodistribution of compound at 1 min in mice heart; format: ADME, organism-based; conditions: in vivo; how it was run: as §3
# Rattus norvegicus [19] = species: Rattus norvegicus; assay: Tested for biodistribution of compound at 10 min in rat s. intestine; format: ADME, organism-based; conditions: in vivo; how it was run: as §2
# Mus musculus [20] = species: Mus musculus; assay: Tested for biodistribution of compound at 5 min in mice blood; format: ADME, organism-based; conditions: in vivo; how it was run: as §1
# Mus musculus [21] = species: Mus musculus; assay: Tested for biodistribution of compound at 30 min in mice heart; format: ADME, organism-based; conditions: in vivo, 0.5 h; how it was run: as §3
# Rattus norvegicus [22] = species: Rattus norvegicus; assay: Tested for biodistribution of compound at 10 min in rat spleen; format: ADME, organism-based; conditions: in vivo; how it was run: as §2
# Rattus norvegicus [23] = species: Rattus norvegicus; assay: Tested for biodistribution of compound at 10 min in rat muscle; format: ADME, organism-based, Muscle tissue; conditions: in vivo; how it was run: as §2
# Mus musculus [24] = species: Mus musculus; assay: Tested for biodistribution of compound at 5 min in mice heart; format: ADME, organism-based; conditions: in vivo; how it was run: as §1
# Mus musculus [25] = species: Mus musculus; assay: Tested for biodistribution of compound at 60 min in mice muscle; format: ADME, organism-based, Muscle tissue; conditions: in vivo, 1 h; how it was run: as §1
# Mus musculus [26] = species: Mus musculus; assay: Tested for biodistribution of compound at 10 min in mice brain; format: ADME, organism-based; conditions: in vivo; how it was run: as §3
# Rattus norvegicus [27] = species: Rattus norvegicus; assay: Tested for biodistribution of compound at 60 min in rat spleen; format: ADME, organism-based; conditions: in vivo, 1 h
# Mus musculus [28] = species: Mus musculus; assay: Tested for biodistribution of compound at 60 min in mice blood; format: ADME, organism-based; conditions: in vivo, 1 h; how it was run: as §1
# Rattus norvegicus [29] = species: Rattus norvegicus; assay: Tested for biodistribution of compound at 10 min in rat blood; format: ADME, organism-based; conditions: in vivo; how it was run: as §2
# Rattus norvegicus [30] = species: Rattus norvegicus; assay: Tested for biodistribution of compound at 10 min in rat brain; format: ADME, organism-based; conditions: in vivo; how it was run: as §2
# Mus musculus [31] = species: Mus musculus; assay: Tested for biodistribution of compound at 1 min in mice spleen; format: ADME, organism-based; conditions: in vivo; how it was run: as §3
# Rattus norvegicus [32] = species: Rattus norvegicus; assay: Tested for biodistribution of compound at 60 min in rat muscle; format: ADME, organism-based, Muscle tissue; conditions: in vivo, 1 h
# Mus musculus [33] = species: Mus musculus; assay: Tested for biodistribution of compound at 1 min in mice stomach; format: ADME, organism-based; conditions: in vivo; how it was run: as §3
# Mus musculus [34] = species: Mus musculus; assay: Tested for biodistribution of compound at 10 min in mice stomach; format: ADME, organism-based; conditions: in vivo; how it was run: as §3
# Rattus norvegicus [35] = species: Rattus norvegicus; assay: Tested for biodistribution of compound at 30 min in rat s. intestine; format: ADME, organism-based; conditions: in vivo, 0.5 h
# Rattus norvegicus [36] = species: Rattus norvegicus; assay: Tested for biodistribution of compound at 60 min in rat s. intestine; format: ADME, organism-based; conditions: in vivo, 1 h
# Rattus norvegicus [37] = species: Rattus norvegicus; assay: Tested for biodistribution of compound at 10 min in rat intestine; format: ADME, organism-based; conditions: in vivo; how it was run: as §2
# Mus musculus [38] = species: Mus musculus; assay: Tested for biodistribution of compound at 10 min in mice muscle; format: ADME, organism-based, Muscle tissue; conditions: in vivo; how it was run: as §3
# Rattus norvegicus [39] = species: Rattus norvegicus; assay: Tested for biodistribution of compound at 5 min in rat muscle; format: ADME, organism-based, Muscle tissue; conditions: in vivo
# Mus musculus [40] = species: Mus musculus; assay: Tested for biodistribution of compound at 10 min in mice lungs; format: ADME, organism-based, Lung; conditions: in vivo; how it was run: as §3
# Rattus norvegicus [41] = species: Rattus norvegicus; assay: Tested for biodistribution of compound at 5 min in rat brain; format: ADME, organism-based; conditions: in vivo
# Rattus norvegicus [42] = species: Rattus norvegicus; assay: Tested for biodistribution of compound at 30 min in rat brain; format: ADME, organism-based; conditions: in vivo, 0.5 h; how it was run: as §2
# Mus musculus [43] = species: Mus musculus; assay: Tested for biodistribution of compound at 60 min in mice lungs; format: ADME, organism-based, Lung; conditions: in vivo, 1 h; how it was run: as §1
# Mus musculus [44] = species: Mus musculus; assay: Tested for biodistribution of compound at 30 min in mice kidney; format: ADME, organism-based; conditions: in vivo, 0.5 h; how it was run: as §3
# Rattus norvegicus [45] = species: Rattus norvegicus; assay: Tested for biodistribution of compound at 30 min in rat l intestine; format: ADME, organism-based; conditions: in vivo, 0.5 h; how it was run: as §2
# Rattus norvegicus [46] = species: Rattus norvegicus; assay: Tested for biodistribution of compound at 5 min in rat lungs; format: ADME, organism-based, Lung; conditions: in vivo
# Mus musculus [47] = species: Mus musculus; assay: Tested for biodistribution of compound at 5 min in mice muscle; format: ADME, organism-based, Muscle tissue; conditions: in vivo; how it was run: as §1
# Mus musculus [48] = species: Mus musculus; assay: Tested for biodistribution of compound at 60 min in mice stomach; format: ADME, organism-based; conditions: in vivo, 1 h; how it was run: as §1
substance,measurement,setting,value
"[4-methoxythio)phenolato][N,N-bis(2-mercaptoethyl)-N',N'-diethylethylenediamine] oxotechnetium",Dose/organ,Mus musculus [1],0.21%
same,Dose/organ,Rattus norvegicus [2],19.32%
same,Dose/organ,Mus musculus [3],33.7%
same,Dose/organ,Rattus norvegicus [4],24.09%
same,Dose/organ,Rattus norvegicus [5],0.3%
same,Dose/organ,Mus musculus [6],15.37%
same,Dose/organ,Rattus norvegicus [7],2.08%
same,Dose/organ,Mus musculus [8],25.58%
same,Dose/organ,Rattus norvegicus [9],2.64%
same,Dose/organ,Mus musculus [10],0.46%
same,Dose/organ,Rattus norvegicus [11],4.26%
same,Dose/organ,Rattus norvegicus [12],2.18%
same,Dose/organ,Rattus norvegicus [13],7.47%
same,Dose/organ,Mus musculus [14],1.71%
same,Dose/organ,Mus musculus [15],2.61%
same,Dose/organ,Mus musculus [16],1.29%
same,Dose/organ,Mus musculus [17],1.7%
same,Dose/organ,Mus musculus [18],3.6%
same,Dose/organ,Rattus norvegicus [19],6.34%
same,Dose/organ,Mus musculus [20],2.02%
same,Dose/organ,Mus musculus [21],0.19%
same,Dose/organ,Rattus norvegicus [22],0.77%
same,Dose/organ,Rattus norvegicus [23],27.89%
same,Dose/organ,Mus musculus [24],0.74%
same,Dose/organ,Mus musculus [25],6.86%
same,Dose/organ,Mus musculus [26],2.47%
same,Dose/organ,Rattus norvegicus [27],0.46%
same,Dose/organ,Mus musculus [28],1.21%
same,Dose/organ,Rattus norvegicus [29],17.72%
same,Dose/organ,Rattus norvegicus [30],1.16%
same,Dose/organ,Mus musculus [31],0.03%
same,Dose/organ,Rattus norvegicus [32],10.6%
same,Dose/organ,Mus musculus [33],0.15%
same,Dose/organ,Mus musculus [34],1.2%
same,Dose/organ,Rattus norvegicus [35],7.55%
same,Dose/organ,Rattus norvegicus [36],8.15%
same,Dose/organ,Rattus norvegicus [37],2.7%
same,Dose/organ,Mus musculus [38],16.49%
same,Dose/organ,Rattus norvegicus [39],28.6%
same,Dose/organ,Mus musculus [40],9.78%
same,Dose/organ,Rattus norvegicus [41],1.45%
same,Dose/organ,Rattus norvegicus [42],0.53%
same,Dose/organ,Mus musculus [43],1.79%
same,Dose/organ,Mus musculus [44],2.19%
same,Dose/organ,Rattus norvegicus [45],1.27%
same,Dose/organ,Rattus norvegicus [46],9.38%
same,Dose/organ,Mus musculus [47],24.17%
same,Dose/organ,Mus musculus [48],2.34%
